Experimental data reported in ChEMBL document CHEMBL3621166, “Synthesis, Structure-Activity Relationship, and Mechanistic Investigation of Lithocholic Acid Amphiphiles for Colon Cancer Therapy” (Medchemcomm, 2015).
Active and inactive are the calls of the source. The rule behind the calls is not given here.

What was measured:
HCT-116 [1] = test: Cytotoxicity against human HCT116 cells assessed as cell viability after 48 hrs by MTT assay; format: functional, cell-based; details: HCT-116, 48 h
[2] = Cytotoxicity against human DLD1 cells assessed as cell viability after 48 hrs by MTT assay; format: functional, cell-based; details: DLD-1, 48 h
[3] = Cytotoxicity against human HCT8 cells assessed as cell viability after 48 hrs by MTT assay; format: functional, cell-based; details: HCT-8, 48 h
HCT-116 [4] = test: Inhibition of colony formation in human HCT116 cells at 15 to 50 uM after 2 weeks using crystal violet staining; format: functional, cell-based
How it was run: (§1)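 Cells plated at 200 per well and treated after 24 h adherence at 15, 25 or 50 μM. Colonies stained with crystal violet after 2 weeks and counted. Plating efficiency taken from untreated wells, survival fraction from treated colony counts. Two experiments in duplicate, mean ± SD.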

DLD-1 = test: Inhibition of colony formation in human DLD1 cells at 15 to 50 uM after 2 weeks using crystal violet staining; format: functional, cell-based; how it was run: as §1
HCT-8 [5] = test: Inhibition of colony formation in human HCT8 cells at 15 to 50 uM after 2 weeks using crystal violet staining; format: functional, cell-based; how it was run: as §1
HCT-116 [6] = test: Cell cycle arrest in human HCT116 cells at 15 to 50 uM after 48 hrs using propidium iodide staining by FACS analysis; format: functional, cell-based
How it was run: (§2)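 Cells seeded at ~2 × 10^5 per well, treated after 24 h at 15, 25 and 50 μM for 48 h. Harvested by trypsin, washed in cold PBS and fixed in 70% ice-cold ethanol. RNase-treated 1 h at 37 °C, stained with propidium iodide (50 μg mL−1) 20 min at room temperature, and analysed by FACS. Triplicate, mean ± SD.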

[7] = Cell cycle arrest in human DLD1 cells at 15 to 50 uM after 48 hrs using propidium iodide staining by FACS analysis; format: functional, cell-based; details: DLD-1; how it was run: as §2
[8] = Cell cycle arrest in human HCT8 cells at 15 to 50 uM after 48 hrs using propidium iodide staining by FACS analysis; format: functional, cell-based; details: HCT-8; how it was run: as §2
HCT-116 [9] = test: Induction of apoptosis in human HCT116 cells assessed as late apoptotic cells at 15 uM after 48 hrs using annexin-V FITC and propidium iodide staining by flow cytometry (reference value: 1.59%); format: functional
HCT-116 [10] = test: Induction of apoptosis in human HCT116 cells assessed as late apoptotic cells at 25 uM after 48 hrs using annexin-V FITC and propidium iodide staining by flow cytometry (reference value: 1.59%); format: functional
HCT-116 [11] = test: Induction of apoptosis in human HCT116 cells assessed as late apoptotic cells at 50 uM after 48 hrs using annexin-V FITC and propidium iodide staining by flow cytometry (reference value: 1.59%); format: functional
HCT-116 [12] = test: Induction of apoptosis in human HCT116 cells assessed as early apoptotic cells at 15 uM after 48 hrs using annexin-V FITC and propidium iodide staining by flow cytometry (reference value: 4.80%); format: functional
HCT-116 [13] = test: Induction of apoptosis in human HCT116 cells assessed as early apoptotic cells at 25 uM after 48 hrs using annexin-V FITC and propidium iodide staining by flow cytometry (reference value: 4.80%); format: functional
HCT-116 [14] = test: Induction of apoptosis in human HCT116 cells assessed as early apoptotic cells at 50 uM after 48 hrs using annexin-V FITC and propidium iodide staining by flow cytometry (reference value: 4.80%); format: functional
[15] = Selectivity ratio of human DLD1 cells over CHO cells; format: cell-based; details: Chinese hamster (CHO), DLD1 cells versus CHO cells
[16] = Selectivity ratio of human HCT8 cells over CHO cells; format: ADME, cell-based; details: Chinese hamster (CHO), HCT8 cells versus CHO cells
A549 [17] = test: Selectivity ratio of human HCT116 cells over human A549 cells; format: functional
A549 [18] = test: Selectivity ratio of human DLD1 cells over human A549 cells; format: functional
A549 [19] = test: Selectivity for human HCT8 cells over human A549 cells; format: functional
HCT-116 [20] = test: Inhibition of colony formation in human HCT116 cells at 15 uM after 2 weeks using crystal violet staining; format: functional; details: HCT-116, 336 h
HCT-116 [21] = test: Inhibition of colony formation in human HCT116 cells at 50 uM after 2 weeks using crystal violet staining; format: functional, cell-based; how it was run: as §1
HCT-116 [22] = test: Cell cycle arrest in human HCT116 cells assessed as accumulation at sub-G1 phase at 50 uM after 48 hrs using propidium iodide staining by FACS analysis; format: functional
[23] = Cell cycle arrest in human DLD1 cells assessed as accumulation at sub-G1 phase at 50 uM after 48 hrs using propidium iodide staining by FACS analysis; format: functional, cell-based; details: DLD-1; how it was run: as §2
[24] = Cell cycle arrest in human HCT8 cells assessed as accumulation at sub-G1 phase at 50 uM after 48 hrs using propidium iodide staining by FACS analysis; format: functional, cell-based; details: HCT-8; how it was run: as §2
HCT-116 [25] = test: Antitumor activity against human HCT116 cells xenografted in nude mouse assessed as reduction in tumor volume at 20 mg/kg after 6 days; format: functional; design: scale not given: the % may be the effect or the level left
HCT-116 [26] = test: Induction of apoptosis in human HCT116 cells assessed as increased level of procaspase-8 at 10 uM by Western blot analysis; format: functional, cell-based
HCT-116 [27] = test: Induction of apoptosis in human HCT116 cells assessed as decreased level of procaspase-8 at 50 uM by Western blot analysis; format: functional, cell-based
HCT-116 [28] = test: Induction of apoptosis in human HCT116 cells assessed as increased level of cleaved caspase-7 at 10 to 50 uM by Western blot analysis; format: functional, cell-based
HCT-116 [29] = test: Induction of apoptosis in human HCT116 cells assessed as increased level of cleaved caspase-3 at 10 to 50 uM by Western blot analysis; format: functional, cell-based
HCT-116 [30] = test: Induction of apoptosis in human HCT116 cells xenografted in nude mouse assessed as increased level of cleaved caspase-3 at 20 mg/kg after 6 days by Western blot analysis relative to control; format: functional, organism-based
How it was run: (§3)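 Female nude mice, 6 weeks old, received 1.5 × 10^6 HCT-116 cells in the right flank. At ~750 mm3 mice were split into groups of 5 and dosed from day 19 at 20 mg kg−1 near the tumour, vehicle as control. Tumours were harvested at sacrifice on day 25 and homogenised in RIPA buffer. Equal protein loaded, transferred to PVDF, blocked in 5% milk/TBST, primary antibodies overnight at 4 °C, HRP secondary, ECL detection.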

HCT-116 [31] = test: Induction of apoptosis in human HCT116 cells xenografted in nude mouse assessed as increased level of cleaved caspase-7 at 20 mg/kg after 6 days by Western blot analysis relative to control; format: functional, organism-based; how it was run: as §3
HCT-116 [32] = test: Induction of apoptosis in human HCT116 cells xenografted in nude mouse assessed as increased level of cleaved caspase-8 at 20 mg/kg after 6 days by Western blot analysis relative to control; format: functional, organism-based; how it was run: as §3
HCT-116 [33] = test: Ratio of lithocholic acid IC50 to compound IC50 for human HCT116 cells assessed as cell viability after 48 hrs by MTT assay; format: functional
HCT-8 [34] = test: Ratio of lithocholic acid IC50 to compound IC50 for human HCT8 cells assessed as cell viability after 48 hrs by MTT assay; format: functional
[35] = Retention time of the compound by HPLC method; format: physicochemical
[36] = Toxicity in RBC (unknown origin) assessed as hemolytic activity; format: cell-based, Erythrocyte; details: red blood cells
HCT-116 [37] = test: Induction of apoptosis in human HCT116 cells assessed as apoptotic cells at 25 uM after 48 hrs using annexin-V FITC and propidium iodide staining by flow cytometry relative to lithocholic acid; format: functional
HCT-116 [38] = test: Induction of apoptosis in human HCT116 cells assessed as apoptotic cells at 50 uM after 48 hrs using annexin-V FITC and propidium iodide staining by flow cytometry relative to lithocholic acid; format: functional
HCT-116 [39] = test: Antitumor activity against human HCT116 cells xenografted in nude mouse assessed as reduction in tumor volume at 20 mg/kg measured up to 25 days; format: functional; design: scale not given: the % may be the effect or the level left
[40] = Selectivity ratio of human HCT116 cells over human THP1 cells; format: ADME, cell-based, HCT-116; details: HCT116 cells versus THP1 cells
[41] = Selectivity ratio of human DLD1 cells over human THP1 cells; format: ADME, cell-based, THP-1; details: DLD1 cells versus THP1 cells
[42] = Selectivity ratio of human HCT8 cells over human THP1 cells; format: ADME, cell-based, THP-1; details: HCT8 cells versus THP1 cells
[43] = Selectivity ratio of human HCT116 cells over CHO cells; format: cell-based; details: Chinese hamster (CHO), HCT116 cells versus CHO cells

With `COC(=O)CC[C@@H](C)[C@H]1CC[C@H]2[C@@H]3CC[C@@H]4C[C@H](OC(=O)CN)CC[C@]4(C)[C@H]3CC[C@]12C` the IC50 (HCT-116 [1]) was 36.7 µM, the IC50 [2] was 29.4 µM and the IC50 [3] was 30.7 µM.

In the case of `C[C@H](CCC(=O)O)[C@H]1CC[C@H]2[C@@H]3CC[C@@H]4C[C@H](O)CC[C@]4(C)[C@H]3CC[C@]12C` [LITHOCHOLIC ACID], the inhibition (HCT-116 [4]) is reported as “inactive”, the inhibition (DLD-1) is reported as “inactive” and the inhibition (HCT-8 [5]) is reported as “inactive”. For the same compound, the Activity (HCT-116 [6]) was “inactive”, the Activity [7] was “inactive” and the Activity [8] was “inactive”. It also gave an Activity (HCT-116 [9]) of 8.88%, an Activity (HCT-116 [10]) of 11.54% and an Activity (HCT-116 [11]) of 13.15%. It also gave an Activity (HCT-116 [12]) of 10.21%, an Activity (HCT-116 [13]) of 18.79% and an Activity (HCT-116 [14]) of 21.89%. For the same compound, the IC50 (HCT-116 [1]) was 81.1 µM, the IC50 [2] was 173 µM and the IC50 [3] was 97.4 µM.

Work on `COC(=O)CC[C@@H](C)[C@H]1CC[C@H]2[C@@H]3CC[C@@H]4C[C@H](OC(=O)C[N+]5(C)CCCCC5)CC[C@]4(C)[C@H]3CC[C@]12C.[Cl-]` yielded a selectivity ratio [15] of 5, a selectivity ratio [16] of 5 and a selectivity ratio (A549 [17]) of 2. The selectivity ratio (A549 [18]) was 2, the selectivity ratio (A549 [19]) was 2 and the inhibition (DLD-1) was “Active”. For the same compound, the inhibition (HCT-8 [5]) was “Active”, the inhibition at 15 µM (HCT-116 [20]) was 50% and the inhibition (HCT-116 [21]) was “Active”. It also gave an Activity (HCT-116 [22]) of 80%, an Activity [23] of 80% and an Activity [24] of 40%. It also gave an Activity (HCT-116 [9]) of 12.47%, an Activity (HCT-116 [10]) of 15.78% and an Activity (HCT-116 [11]) of 26.63%. The Activity (HCT-116 [12]) was 9.04%, the Activity (HCT-116 [13]) was 23.57% and the Activity (HCT-116 [14]) was 41.19%. The Activity (HCT-116 [25]) was 75%, the Activity (HCT-116 [26]) was “inactive” and the Activity (HCT-116 [27]) was “Active”. For the same compound, the Activity (HCT-116 [28]) was “Active”, the Activity (HCT-116 [29]) was “Active” and the Activity (HCT-116 [30]) was “Active”. The Activity (HCT-116 [31]) was “Active”, the Activity (HCT-116 [32]) was “Active” and the “Ratio IC50” value (HCT-116 [33]) was 6. The “Ratio IC50” value (HCT-8 [34]) was 6, the Retention_time [35] was 8.12 min and the HC50 [36] was > 1 mM. For the same compound, the Ratio (HCT-116 [37]) was 1.3, the Ratio (HCT-116 [38]) was 2 and the Activity (HCT-116 [39]) was 75%. For the same compound, the IC50 (HCT-116 [1]) was 11.7 µM, the IC50 [2] was 13.7 µM and the IC50 [3] was 14.7 µM. The selectivity ratio [40] was 5, the selectivity ratio [41] was 5 and the selectivity ratio [42] was 5. It also gave a selectivity ratio [43] of 3.

`COC(=O)CC[C@@H](C)[C@H]1CC[C@H]2[C@@H]3CC[C@@H]4C[C@H](OC(=O)C[n+]5ccc(N(C)C)cc5)CC[C@]4(C)[C@H]3CC[C@]12C.[Cl-]` showed a Retention_time [35] of 7.9 min, an IC50 (HCT-116 [1]) of 13.2 µM and an IC50 [2] of 17 µM. It also gave an IC50 [3] of 59.1 µM.

`COC(=O)CC[C@@H](C)[C@H]1CC[C@H]2[C@@H]3CC[C@@H]4C[C@H](OC(=O)CN5CCSCC5)CC[C@]4(C)[C@H]3CC[C@]12C.Cl` gave a Retention_time [35] of 28.63 min, an IC50 (HCT-116 [1]) of 87.3 µM and an IC50 [2] of 163 µM. The IC50 [3] was 130 µM.

`COC(=O)CC[C@@H](C)[C@H]1CC[C@H]2[C@@H]3CC[C@@H]4C[C@H](OC(=O)CN5CCOCC5)CC[C@]4(C)[C@H]3CC[C@]12C.Cl` gave a Retention_time [35] of 24.17 min, an IC50 (HCT-116 [1]) of 89 µM and an IC50 [2] of 176 µM. It also gave an IC50 [3] of 121 µM.
